Among the data in ChEMBL document CHEMBL1129250, “Interaction of 1,4-dihydropyridine and pyridine derivatives with adenosine receptors: selectivity for A3 receptors” (J Med Chem, 1996) are Ki, Inhibition and inhibition values, retold here.

The Ki is the dissociation constant of the complex between target and ligand, obtained from inhibition or displacement. For orientation: Inhibition means the drop in the measured response relative to a control, in per cent. Usually inhibition stands for the change of the read-out against control, counted positive when it falls. Read a high inhibition as a response far below the control.

A value given as a limit tells only on which side of the number the result lay.

For one series, the target named is Adenosine receptor A2a (Rattus norvegicus, UniProt P30543). Nature of the series: Displacement of [3H]-CGS- 21680 binding to Adenosine A2A receptor in rat striatal membranes. It is filed as cell membranes, Membrane. In a few lines:
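Adenosine deaminase (3 units/mL) present during preparation, 30 min preincubation at 30 °C and incubation. At least five competitor concentrations over 3 orders of magnitude.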
(In general: Displacement assays read how much labelled ligand stays bound in the presence of the test substance.)

Series [1] deals with T1, Voltage-gated L-type calcium channel (Rattus norvegicus, UniProt P22002+Q02485+P27732). Nature of the series: Inhibition of [3H]isradipine binding to L-type [Ca2+] channel of rat brain membranes. The series is classed as cell membranes, Membrane. The gist of the method:
(§1)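 Rat brain membranes (~100 μg protein) incubated 1 h at 25 °C with 0.1 nM [3H]isradipine and varying competitor in 50 mM Tris, pH 7.4. Nonspecific binding with 10 μM nitrendipine.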

The target in series [2] is T2, Adenosine receptor A3 (Homo sapiens, UniProt P0DMS8).
T2 sequence (P0DMS8 whole entry): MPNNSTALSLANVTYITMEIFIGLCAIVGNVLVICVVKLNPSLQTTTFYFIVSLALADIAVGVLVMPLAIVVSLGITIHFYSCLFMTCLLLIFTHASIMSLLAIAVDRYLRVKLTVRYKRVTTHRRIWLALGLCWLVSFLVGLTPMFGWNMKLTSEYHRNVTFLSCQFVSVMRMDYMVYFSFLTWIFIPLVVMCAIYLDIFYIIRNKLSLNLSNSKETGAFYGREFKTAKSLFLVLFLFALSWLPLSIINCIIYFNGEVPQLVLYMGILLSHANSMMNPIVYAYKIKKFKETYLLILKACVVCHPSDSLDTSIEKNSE
In words: Displacement of [125]AB-MECA binding to human Adenosine A3 receptor expressed in HEK cells. It is filed as cell-based, HEK293.

For another series, the target named is T3, Adenosine receptor A1 (Rattus norvegicus, UniProt P25099).
T3 sequence (P25099 whole entry): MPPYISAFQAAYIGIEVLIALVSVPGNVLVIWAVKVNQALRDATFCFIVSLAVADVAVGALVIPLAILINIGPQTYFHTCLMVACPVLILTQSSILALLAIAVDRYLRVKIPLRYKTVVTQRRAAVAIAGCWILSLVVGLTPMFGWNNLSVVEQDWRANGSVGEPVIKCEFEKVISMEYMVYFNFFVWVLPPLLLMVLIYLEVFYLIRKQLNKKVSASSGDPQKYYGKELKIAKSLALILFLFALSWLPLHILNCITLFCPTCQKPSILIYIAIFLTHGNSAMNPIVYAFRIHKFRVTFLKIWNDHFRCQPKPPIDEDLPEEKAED
In words: (§2) Displacement of [3H](R)-PIA binding to Adenosine A1 receptor in rat brain membranes. It is filed as cell membranes.

In series [3] the target is T1, Voltage-gated L-type calcium channel. Nature of the series: Inhibition of [3H]-isradipine binding to L-type [Ca2+] channel of rat brain membranes. It is filed as cell membranes, Membrane. The gist of the method:
as §1

Series [4] addresses T4, Adenosine receptor A3 (Rattus norvegicus, UniProt P28647).
T4 sequence (P28647 whole entry): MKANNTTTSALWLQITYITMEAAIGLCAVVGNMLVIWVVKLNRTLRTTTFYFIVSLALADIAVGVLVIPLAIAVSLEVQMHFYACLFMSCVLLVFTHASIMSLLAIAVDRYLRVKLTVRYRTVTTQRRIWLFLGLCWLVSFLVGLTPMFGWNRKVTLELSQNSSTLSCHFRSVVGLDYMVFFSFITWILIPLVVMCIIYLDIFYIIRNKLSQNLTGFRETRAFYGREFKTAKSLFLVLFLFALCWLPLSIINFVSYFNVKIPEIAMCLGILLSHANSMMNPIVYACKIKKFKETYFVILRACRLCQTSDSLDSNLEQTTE
In words: Binding affinity against rat Adenosine A3 receptor from CHO cells. The series is classed as cell-based. In a few lines: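 CHO cell membranes stably expressing cloned rat A3 receptor. Nonspecific binding defined with 100 μM R-PIA. Filtration assay. IC50 converted to Ki by Cheng–Prusoff.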

For series [5], the target named is Adenosine receptor A2a (Rattus norvegicus) (UniProt P30543). Nature of the series: Displacement of [3H]-CGS- 21680 from Adenosine A2A receptor in rat striatal membranes. As to conditions: Membrane, concentration not given here; call rule not given here. The series is classed as cell membranes. In a few lines: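 Rat striatal membranes with [3H]CGS 21680. Adenosine deaminase (3 units/mL) present during preparation, 30 min preincubation at 30 °C and incubation. At least five competitor concentrations over 3 orders of magnitude.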

Series [6] concerns the target T5, Adenosine receptor A3 (Rattus norvegicus) (UniProt P28647).
T5 sequence (whole entry): T4 sequence (P28647 whole entry)
In words: Inhibition of adenylyl cyclase by A3 agonist IB-MECA(10e-6M) in CHO cell membranes expressing rat Adenosine A3 receptor. The series is classed as functional, cell-based. In a few lines:
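Membranes from CHO cells stably expressing rat A3 receptor. Stimulated with 1 μM forskolin and [α-32P]ATP. Test compounds at 10 μM against the stated IB-MECA concentration. Stop buffer contained [3H]cyclic AMP. Reported as percent inhibition; significance by t-test.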

In series [7] the target is T6, Equilibrative nucleoside transporter 1 (Rattus norvegicus, UniProt O54698).
T6 sequence (O54698 whole entry): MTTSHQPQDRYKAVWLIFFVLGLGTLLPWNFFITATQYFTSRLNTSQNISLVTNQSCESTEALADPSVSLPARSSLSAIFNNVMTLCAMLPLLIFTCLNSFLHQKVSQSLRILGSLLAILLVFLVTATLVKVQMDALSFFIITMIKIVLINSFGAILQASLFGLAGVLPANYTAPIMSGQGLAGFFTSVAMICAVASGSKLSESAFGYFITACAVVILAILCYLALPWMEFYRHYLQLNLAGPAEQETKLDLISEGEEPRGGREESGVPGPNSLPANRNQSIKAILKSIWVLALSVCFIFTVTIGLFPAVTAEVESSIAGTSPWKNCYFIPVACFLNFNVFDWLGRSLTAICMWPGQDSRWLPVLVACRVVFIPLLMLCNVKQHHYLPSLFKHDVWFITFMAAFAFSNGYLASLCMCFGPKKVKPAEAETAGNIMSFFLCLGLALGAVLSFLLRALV
In words: Ability to displace radioligand from Na+ independent Adenosine transporter in rat. The gist of the method: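 Rat forebrain membranes incubated 30 min at 23 °C with 0.7 nM [3H]NBI and varying competitor concentrations in 50 mM Tris, pH 7.4. Ki or percent of specific binding displaced.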

For series [8], the target named is T7, Adenosine receptor A1 (Rattus norvegicus) (UniProt P25099).
T7 sequence (whole entry): T3 sequence (P25099 whole entry)
Described as §2. As to conditions: concentration not given here. It is filed as cell membranes. The gist of the method:
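Rat cerebral cortex membranes with [3H]-(R)-PIA. Adenosine deaminase (3 units/mL) present during membrane preparation, during a 30 min preincubation at 30 °C and during incubation. Competitor at ≥5 concentrations spanning 3 log units, DMSO ≤2%.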

Adenosine receptor A2a, sequence (P30543 whole entry): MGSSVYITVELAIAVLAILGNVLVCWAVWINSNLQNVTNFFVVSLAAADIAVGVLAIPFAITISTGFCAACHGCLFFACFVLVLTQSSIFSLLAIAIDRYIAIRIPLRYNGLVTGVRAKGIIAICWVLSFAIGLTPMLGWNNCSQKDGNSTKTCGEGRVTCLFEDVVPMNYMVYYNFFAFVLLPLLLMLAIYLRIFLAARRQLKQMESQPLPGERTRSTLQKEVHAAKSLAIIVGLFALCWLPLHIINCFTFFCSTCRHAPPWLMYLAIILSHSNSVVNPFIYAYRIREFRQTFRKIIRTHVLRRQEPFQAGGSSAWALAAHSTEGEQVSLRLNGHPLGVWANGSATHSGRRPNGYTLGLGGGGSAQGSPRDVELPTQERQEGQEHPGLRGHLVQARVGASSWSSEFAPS
Adenosine receptor A2a (Rattus norvegicus), sequence (P30543 whole entry): as above

On to `CCO/C(O)=C1\C(C)=NC(C)=C(C(=O)OC)C1CC(C)CCC=C(C)C` (centres undefined), for which, at Adenosine receptor A2a (read-out: Ki), the inhibition constant (Ki) came to 23.1 µM.

With `CCCC1C(C(=O)OCC)=C(C)N=C(C)/C1=C(\O)OC` (centres undefined), the Ki at Adenosine receptor A2a (read-out: Ki) worked out at 11.5 µM. The same measure, in the same setting: in the case of `CCO/C(O)=C1\C(C)=NC(C)=C(C(=O)OC)C1C` (stereo in doubt; 1) it was 46.1 µM. As for `CCO/C(O)=C1\C(C)=NC(C)=C(C(=O)OC)C1CCc1ccccc1` (centres undefined), the inhibition constant Ki at Adenosine receptor A2a (read-out: Ki) is 6.71 µM.

Turning to `CCOC(=O)C1=C(c2ccccc2)N=C(C)/C(=C(\O)OCC)C1C` (stereo in doubt; 27), in series [1], the Inhibition came to 17%. At Adenosine receptor A2a (read-out: Ki), the Ki was determined as 35.9 µM.

For the compound `CCOC(=O)C1=C(C)NC(C)=C(C(=O)OC)C1c1ccccc1` (centres undefined), the Ki on Adenosine receptor A2a (read-out: Ki) stood at 2.74 µM. As for `CCOC(=O)C1=C(C)NC(C)=C(C(=O)OC)C1/C=C/c1ccccc1` (centres undefined), the Ki at Adenosine receptor A3 [2] was 0.67 µM; on Adenosine receptor A1, 16.1 µM; in series [3] it was 0.694 µM; at Adenosine receptor A2a (read-out: Ki), 49.3 µM; at Adenosine receptor A3 [4], 12.1 µM. In the case of `COCCO/C(O)=C1\C(C)=NC(C)=C(C(=O)OC)C1C` (centres undefined), the inhibition in series [5] was 37%. With `CCO/C(O)=C1\C(C)=NC(C)=C(C(=O)OC)C1c1ccc(OC)cc1` (centres undefined), the inhibition constant Ki on Adenosine receptor A2a (read-out: Ki) amounted to 12.7 µM. On to `CCO/C(O)=C1\C(C)=NC(C)=C(C(=O)OC)C1c1ccccc1C(F)(F)F` (centres undefined), for which the inhibition constant (Ki) at Adenosine receptor A2a (read-out: Ki) came out at 20.7 µM. `CCOC(=O)C1=C(c2ccccc2)N=C(C)/C(=C(\O)OCC)C1C` (stereo in doubt; 30): the Inhibition in [1] is reported as less than 10%. Further, the Ki at Adenosine receptor A2a (read-out: Ki) was found to be 28.4 µM. In the case of `CCOC(=O)C1=C(c2ccccc2)N=C(C)/C(=C(/O)OCC)C1/C=C/c1ccccc1` (centres undefined), in series [1], the Inhibition was less than 10%. In addition, the inhibitory constant (Ki) on Adenosine receptor A2a (read-out: Ki) worked out at 4.77 µM. In turn, `COC(=O)C1=C(C)NC(C)=C(C(=O)OCCN(C)Cc2ccccc2)C1c1cccc([N+](=O)[O-])c1` (centres undefined) [NICARDIPINE] returned an inhibition in [6] of 27.2%. Moreover, the Ki was 5.36 µM in series [7] and 11 µM on Adenosine receptor A3 [4]. On to `COC(=O)C1=C(C)NC(C)=C(C(=O)OCCCN2CCC(c3ccccc3)(c3ccccc3)CC2)[C@@H]1c1cccc([N+](=O)[O-])c1` [DEXNIGULDIPINE], for which the inhibition constant Ki result at Adenosine receptor A2a is “Not Active”. For the compound `CCOC(=O)C1=C(C)NC(C)=C(C(=O)OC)C1c1cccc([N+](=O)[O-])c1` (centres undefined) [NITRENDIPINE], the inhibitory constant (Ki) at Adenosine receptor A3 [2] was determined as 8.3 µM; on Adenosine receptor A1, 8.96 µM; on Adenosine receptor A2a (read-out: Ki), 23 µM. In the case of `CCOC(=O)C1=C(C)NC(C)=C(C(=O)OC)C1C#Cc1ccccc1` (centres undefined), the Inhibition in series [1] is given as 23%. As to `COc1ccc(C2C=CNC=C2)cc1`, the Ki on Adenosine receptor A2a (read-out: Ki) was 71 µM. For the compound `CCO/C(O)=C1\C(C)=NC(C)=C(C(=O)OC)C1CC` (centres undefined), at Adenosine receptor A2a (read-out: Ki), the Ki was found to be 9.56 µM. In the case of `CCO/C(O)=C1\C(C)=NC(C)=C(C(=O)OC)C1c1ccc2c(c1)OCO2` (centres undefined), the Ki at Adenosine receptor A3 [2] was 4.58 µM; at Adenosine receptor A1 it was 3.66 µM; on Adenosine receptor A2a (read-out: Ki), 5.27 µM. Consider `CCCCC1=C(C(=O)OCC)C(C)/C(=C(/O)OCC)C(C)=N1` (centres undefined), for which the Ki on Adenosine receptor A2a (read-out: Ki) was determined as 38 µM. Still for that read-out and setting: in the case of `CCO/C(O)=C1/C(C)=NC(C)=C(C(=O)OCCSc2ccccc2)C1C` (centres undefined) it was 7.1 µM; in that of `CCO/C(O)=C1\C(C)=NC(C)=C(C(=O)OC)C1c1ccc(O)c(OC)c1` (centres undefined), 56.8 µM. Still for that read-out and setting: in the case of `CCO/C(O)=C1\C(C)=NC(C)=C(C(=O)OC)C1C` (stereo in doubt; 29) it was 8.96 µM. In series [8], `CCO/C(O)=C1\C(C)=NC(C)=C(C(=O)OC)C1c1ccc([N+](=O)[O-])cc1` (centres undefined) showed an inhibition of 37%. Further, at Adenosine receptor A2a (read-out: Ki), the Ki came out at 35.6 µM.

For the compound `CO/C(O)=C1/C(C)=NC(C)=C(C(=O)OCc2ccccc2)C1C` (centres undefined), on Adenosine receptor A2a (read-out: Ki), the inhibition constant Ki came to 9.72 µM.
